In ChEMBL document CHEMBL4627291, “A bicyclic pentapeptide-based highly potent and selective pan-SIRT1/2/3 inhibitor harboring Nε-thioacetyl-lysine” (Bioorg Med Chem, 2020):

Assays:
[1] = biological target: T1, NAD-dependent protein deacetylase sirtuin-1 (Homo sapiens, UniProt Q96EB6); assay: Inhibition of His6/GST-tagged human SIRT1 deacetylation activity using SIRT1 acetyl-lysine as substrate in presence of beta-NAD+ after 10 mins by reversed-phase HPLC analysis
T1 sequence (Q96EB6 whole entry): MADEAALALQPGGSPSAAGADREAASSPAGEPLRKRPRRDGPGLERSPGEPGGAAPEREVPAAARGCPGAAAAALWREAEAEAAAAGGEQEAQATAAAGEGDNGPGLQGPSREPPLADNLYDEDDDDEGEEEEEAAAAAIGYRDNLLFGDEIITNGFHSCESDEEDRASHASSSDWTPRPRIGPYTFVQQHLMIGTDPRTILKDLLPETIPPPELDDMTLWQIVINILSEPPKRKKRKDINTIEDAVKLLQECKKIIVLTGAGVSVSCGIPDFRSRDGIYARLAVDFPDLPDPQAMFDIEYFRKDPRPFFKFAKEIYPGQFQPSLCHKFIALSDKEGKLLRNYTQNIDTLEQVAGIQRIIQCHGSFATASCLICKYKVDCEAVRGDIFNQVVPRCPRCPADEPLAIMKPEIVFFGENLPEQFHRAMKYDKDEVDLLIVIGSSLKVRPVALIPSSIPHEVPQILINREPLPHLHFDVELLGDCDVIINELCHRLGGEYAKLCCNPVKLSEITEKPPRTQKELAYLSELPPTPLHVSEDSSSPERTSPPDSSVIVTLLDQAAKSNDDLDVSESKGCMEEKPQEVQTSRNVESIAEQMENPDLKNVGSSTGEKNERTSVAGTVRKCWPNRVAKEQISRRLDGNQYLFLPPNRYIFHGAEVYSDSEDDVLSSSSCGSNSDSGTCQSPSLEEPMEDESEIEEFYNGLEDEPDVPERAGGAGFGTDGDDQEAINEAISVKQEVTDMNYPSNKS
Procedure, shortened: (§1)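 Buffer: 50 mM Hepes pH 8.0, 137 mM NaCl, 2.7 mM KCl, 1 mM MgCl₂, 1 mM DTT, 0.5 mM β-NAD⁺, p53 380-384 K382-acetyl pentapeptide. SIRT1 runs use 0.3 mM peptide, 320 nM His₆- or GST-SIRT1, 10 min. SIRT2 runs use 0.39 mM peptide, 309 nM His₆-SIRT2, 12 min. Reactions run at 37 °C, quenched with HCl/acetic acid, read by C18 HPLC at 214 nm, turnover <10%. IC50 from Dixon plots.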

[2] = biological target: T2, NAD-dependent protein deacetylase sirtuin-2 (Homo sapiens, UniProt Q8IXJ6); assay: Inhibition of His6-tagged human SIRT2 deacetylation activity using SIRT1 acetyl-lysine as substrate in presence of beta-NAD+ after 12 mins by reversed-phase HPLC analysis; procedure, shortened: as §1
T2 sequence (Q8IXJ6 whole entry): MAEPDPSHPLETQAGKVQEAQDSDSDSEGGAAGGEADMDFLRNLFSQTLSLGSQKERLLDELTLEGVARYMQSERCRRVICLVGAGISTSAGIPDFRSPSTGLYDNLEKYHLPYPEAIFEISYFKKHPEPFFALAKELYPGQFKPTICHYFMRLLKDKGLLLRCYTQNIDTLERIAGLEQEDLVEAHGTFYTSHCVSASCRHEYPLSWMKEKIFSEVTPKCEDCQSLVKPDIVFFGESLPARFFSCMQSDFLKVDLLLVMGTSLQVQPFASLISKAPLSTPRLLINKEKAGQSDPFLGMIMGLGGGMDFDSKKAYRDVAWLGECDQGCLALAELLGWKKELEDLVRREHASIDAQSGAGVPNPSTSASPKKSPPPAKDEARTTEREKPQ

[3] = biological target: T3, NAD-dependent protein deacetylase sirtuin-3, mitochondrial (Homo sapiens, UniProt Q9NTG7); assay: Inhibition of His6-tagged human SIRT3 deacetylation activity using SIRT3 acetyl-lysine as substrate substrate in presence of beta-NAD+ after 10 mins by reversed-phase HPLC analysis
T3 sequence (Q9NTG7 whole entry): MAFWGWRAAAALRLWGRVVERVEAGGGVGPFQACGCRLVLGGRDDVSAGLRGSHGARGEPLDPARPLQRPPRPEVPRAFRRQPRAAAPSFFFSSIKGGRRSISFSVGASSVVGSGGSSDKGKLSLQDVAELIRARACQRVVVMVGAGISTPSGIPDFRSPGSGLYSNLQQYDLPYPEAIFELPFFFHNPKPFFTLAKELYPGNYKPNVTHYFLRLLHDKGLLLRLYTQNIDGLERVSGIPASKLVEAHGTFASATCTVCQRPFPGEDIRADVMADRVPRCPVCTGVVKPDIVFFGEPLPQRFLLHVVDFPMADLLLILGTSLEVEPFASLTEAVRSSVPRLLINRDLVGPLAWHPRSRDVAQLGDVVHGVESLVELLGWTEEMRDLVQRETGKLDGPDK

[4] = tested on: MCF7; assay: Antiproliferative activity against human MCF7 cells assessed as cell growth inhibition at 100 uM measured after 72 hrs by MTT assay relative to control; format: functional; conditions: MCF7, 72 h, read-out: GI
Procedure, shortened: (§2)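 MCF-7 cells, 5 x 10³ per well, grown overnight in DMEM with 10% FBS, then exposed at 37 °C to 0, 5, 12.5, 25, 50 or 100 μM final (water stock) for 24, 48 or 72 h. Afterwards, PBS wash, MTT at 0.5 mg/mL final for 4 h at 37 °C, DMSO solubilization, absorbance at 568 nm; mean of five measurements.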

[5] = biological target: NAD-dependent protein deacylase sirtuin-5, mitochondrial (Homo sapiens, UniProt Q9NXA8); assay: Inhibition of His6-tagged human SIRT5 desuccinylation activity using succinyl-lysine as substrate in presence of beta-NAD+ after 5 mins by reversed-phase HPLC analysis; conditions: in the assay text read “GST-tagged” for “His6-tagged”
Sequence of NAD-dependent protein deacylase sirtuin-5, mitochondrial (Q9NXA8 whole entry): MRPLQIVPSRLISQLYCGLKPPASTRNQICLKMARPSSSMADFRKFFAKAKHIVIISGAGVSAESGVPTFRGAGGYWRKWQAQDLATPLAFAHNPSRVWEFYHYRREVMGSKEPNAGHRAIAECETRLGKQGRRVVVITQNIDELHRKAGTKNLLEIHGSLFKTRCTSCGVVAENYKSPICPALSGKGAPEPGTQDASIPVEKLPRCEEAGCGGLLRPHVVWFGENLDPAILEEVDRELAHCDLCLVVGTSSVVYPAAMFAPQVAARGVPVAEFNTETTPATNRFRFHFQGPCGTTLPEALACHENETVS
Procedure, shortened: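 GST-SIRT5 (370 nM) with 0.88 mM succinyl-lysine peptide and 0.8 mM β-NAD⁺ in 50 mM Hepes pH 8.0, 137 mM NaCl, 2.7 mM KCl, 1 mM MgCl₂, 1 mM DTT; 5 min at 37 °C. Stopped with 100 mM HCl/0.16 M acetic acid; C18 HPLC at 214 nm, turnover <10%; IC50 by Dixon plot.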

[6] = biological target: NAD-dependent protein deacylase sirtuin-6 (Homo sapiens, UniProt Q8N6T7); assay: Inhibition of His6-tagged human SIRT6 demyristoylation activity using myristoyl-lysine substrate in presence of beta-NAD+ after 12 mins by reversed-phase HPLC analysis
Sequence of NAD-dependent protein deacylase sirtuin-6 (Q8N6T7 whole entry): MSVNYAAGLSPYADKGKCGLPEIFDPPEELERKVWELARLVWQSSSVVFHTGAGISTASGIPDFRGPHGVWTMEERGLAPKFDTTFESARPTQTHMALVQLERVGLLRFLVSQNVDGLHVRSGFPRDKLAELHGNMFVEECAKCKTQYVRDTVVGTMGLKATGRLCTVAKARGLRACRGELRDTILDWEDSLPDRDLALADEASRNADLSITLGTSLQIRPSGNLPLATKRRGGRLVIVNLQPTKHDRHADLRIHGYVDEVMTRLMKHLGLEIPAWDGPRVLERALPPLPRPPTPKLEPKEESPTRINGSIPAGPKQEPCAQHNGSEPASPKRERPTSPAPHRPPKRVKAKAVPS
Procedure, shortened: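 His₆-SIRT6 (313 nM) with 0.02 mM myristoyl-lysine peptide and 0.2 mM β-NAD⁺ in Hepes pH 8.0 buffer with NaCl, KCl, MgCl₂ and 1 mM DTT; 12 min at 37 °C. Acid quench, C18 HPLC at 214 nm, turnover <10%; IC50 from Dixon plots.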

[7] = biological target: T4, NAD-dependent protein deacetylase sirtuin-7 (Homo sapiens, UniProt Q9NRC8); assay: Inhibition of tRNA-activated His6-tagged human SIRT7 deacetylation activity using acetyl-lysine as substrate in presence of beta-NAD+ after 30 mins by reversed-phase HPLC analysis
T4 sequence (Q9NRC8 whole entry): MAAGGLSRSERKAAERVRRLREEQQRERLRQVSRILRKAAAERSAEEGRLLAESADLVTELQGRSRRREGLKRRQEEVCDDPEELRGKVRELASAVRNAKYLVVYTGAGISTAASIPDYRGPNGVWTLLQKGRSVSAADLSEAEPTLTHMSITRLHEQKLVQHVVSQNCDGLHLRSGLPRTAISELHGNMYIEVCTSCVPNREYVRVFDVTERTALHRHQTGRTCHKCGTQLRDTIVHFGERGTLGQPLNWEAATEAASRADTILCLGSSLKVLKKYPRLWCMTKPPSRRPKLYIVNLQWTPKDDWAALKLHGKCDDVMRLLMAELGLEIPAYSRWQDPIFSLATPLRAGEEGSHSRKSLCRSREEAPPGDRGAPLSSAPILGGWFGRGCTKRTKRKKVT
Procedure, shortened: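 His₆-SIRT7 (570 nM) with yeast tRNA (3-fold molar excess over enzyme) and RNase inhibitor (~1 U/μL). Substrate: 1.8 mM H3 12-24 K18-acetyl peptide with 3 mM β-NAD⁺, in 50 mM Hepes pH 8.0, 150 mM NaCl, 1 mM DTT, no KCl or MgCl₂; 30 min at 37 °C. Acid quench, C18 HPLC at 214 nm; IC50 by Dixon plot.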

[8] = Enzymatic stability assessed as pronase (unknown origin)-mediated compound hydrolysis at pH 7.3 measured up to 30 mins by HPLC method; format: ADME, Homo sapiens; conditions: buffer, pH 7.3, 0.5 h
Procedure, shortened: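 Compound solution in water (160 μM) mixed 1:1 with Streptomyces griseus pronase (8 ng/μL) in 100 mM Tris·HCl pH 7.3 at 37 °C. Aliquots quenched with 1.0 M acetic acid at 0, 2.5, 5, 10, 20 and 30 min, then C18 RP-HPLC at 214 nm; mean of two measurements.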

[9] = biological target: T5, NAD-dependent protein deacetylase sirtuin-1 (Homo sapiens) (UniProt Q96EB6); assay: Inhibition of SIRT1 deacetylation activity in human HCT116 cells assessed as increase in acetylated p53 K382 level by Western blot analysis; format: cell-based; conditions: HCT-116
T5 sequence (whole entry): T1 sequence (Q96EB6 whole entry)
Procedure, shortened: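 HCT116 cells (5 x 10⁵) in McCoy 5A with 10% FBS, treated 8 h at 37 °C at 0, 0.5, 2, 10, 50 and 100 μM final (water stock). Lysates run on SDS-PAGE, transferred to PVDF, probed with anti-acetyl-p53 K382 and anti-p53, HRP secondary, ECL detection.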

[10] = tested on: MCF7; assay: Antiproliferative activity against human MCF7 cells assessed as cell growth inhibition measured up to 72 hrs by MTT assay; format: functional, cell-based; procedure, shortened: as §2
[11] = tested on: SK-MEL-2; assay: Antiproliferative activity against human SK-MEL-2 cells assessed as cell growth inhibition measured up to 72 hrs by MTT assay; format: functional, cell-based
Procedure, shortened: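 SK-MEL-2 melanoma cells, 5 x 10³ per well, grown overnight in MEM with 10% FBS, then exposed at 37 °C to 0, 5, 12.5, 25, 50 or 100 μM final (water stock) for 24, 48 or 72 h. Afterwards, PBS wash, MTT at 0.5 mg/mL final for 4 h at 37 °C, DMSO solubilization, A568 read; mean of five measurements.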

Row | Compound | IC50 [1] | IC50 [2] | IC50 [3] | other results
1 | CSCC[C@H](NC(=O)[C@H](CC(C)C)NC(=O)[C@H](CCCCNC(C)=S)NC(=O)[C@@H]1Cc2ccc(cc2)OCCCC(=O)N[C@@H](Cc2c[nH]cn2)C(=O)N1)C(N)=O | 0.171 µM | 0.68 µM | 0.75 µM | 
2 | CC/C(=C(\c1ccccc1)c1ccc(OCCN(C)C)cc1)c1ccccc1 [TAMOXIFEN] |  |  |  | inhibition of growth at 100 µM [4]: > 80%
3 | CSCC[C@H](NC(=O)[C@H](CC(C)C)NC(=O)[C@H](CCCCNC(C)=S)NC(=O)[C@@H]1Cc2ccc(cc2)OCCCCCC(=O)N[C@@H](Cc2c[nH]cn2)C(=O)N1)C(N)=O | 0.646 µM | 1.03 µM |  | 
4 | CSCC[C@H](NC(=O)[C@H](CC(C)C)NC(=O)[C@H](CCCCNC(C)=S)NC(=O)[C@@H]1Cc2ccc(cc2)OCCCCCCCCCCC(=O)N[C@@H](Cc2c[nH]cn2)C(=O)N1)C(N)=O | 1.25 µM | 4.31 µM | 1.1 µM | 
5 | CSCC[C@@H]1NC(=O)[C@@H](NC(=O)[C@H](CCCCNC(C)=S)NC(=O)[C@@H]2Cc3ccc(cc3)OCCCC(=O)N[C@@H](Cc3c[nH]cn3)C(=O)N2)Cc2ccc(cc2)OCCCCCNC1=O | 0.54 µM | 0.253 µM | 0.72 µM | IC50 [5]: 443 µM; IC50 [6]: 390 µM; IC50 [7]: 78.9 µM; Stability [8]: Stable; inhibition [9]: Dose-dependent effect; Activity [10]: Dose-dependent effect; Activity [11]: Dose-dependent effect
6 | CSCC[C@@H]1NC(=O)[C@@H](NC(=O)[C@H](CCCCNC(C)=S)NC(=O)[C@H](CCCCN)NC(=O)[C@H](Cc2c[nH]cn2)NC(C)=O)Cc2ccc(cc2)OCCCNC1=O | 34.3 µM | 60.8 µM |  | 
7 | CSCC[C@H](NC(=O)[C@H](CC(C)C)NC(=O)[C@H](CCCCNC(C)=S)NC(=O)[C@@H]1Cc2ccc(cc2)OCCCCCCCC(=O)N[C@@H](Cc2c[nH]cn2)C(=O)N1)C(N)=O | 0.673 µM | 1.33 µM |  | 

The next lines start with results.

Row | IC50 [1] | IC50 [2] | IC50 [3] | Compound | other results
8 | 56.7 µM | 17.9 µM | 13.1 µM | CSCC[C@@H]1NC(=O)[C@@H](NC(=O)[C@H](CCCCNC(C)=S)NC(=O)[C@H](CCCCN)NC(=O)[C@H](Cc2c[nH]cn2)NC(C)=O)Cc2ccc(cc2)OCCCCCCCCCCNC1=O | 
9 | 13.6 µM | 115 µM |  | CSCC[C@@H]1NC(=O)[C@@H](NC(=O)[C@H](CCCCNC(C)=S)NC(=O)[C@H](CCCCN)NC(=O)[C@H](Cc2c[nH]cn2)NC(C)=O)Cc2ccc(cc2)OCCCCCNC1=O | 
10 | 22.6 µM | 25.5 µM | 217 µM | CSCC[C@@H]1NC(=O)[C@@H](NC(=O)[C@H](CCCCNC(C)=S)NC(=O)[C@H](CCCCN)NC(=O)[C@H](Cc2c[nH]cn2)NC(C)=O)Cc2ccc(cc2)OCCCCCCCNC1=O | 
